From ChEMBL document CHEMBL1121840, “Synthesis and antiinflammatory activity of 2,2'-diaminobiphenyl derivatives” (J Med Chem, 1981)

Assays:
Rattus norvegicus [1] = assay: Compound was tested for antiinflammatory activity in rats by adjuvant arthritis test after peroral administration of 50 mg/kg dose; no significant effect; assay type: functional, organism-based; parameters: dose 50 mg/kg
Rattus norvegicus [2] = assay: Compound was tested for antiinflammatory activity in rats by carrageenam edema test after peroral administration of 200 mg/kg dose; assay type: functional; details: route oral
Procedure, shortened: (§1)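 CD-COBS rats, both sexes. The drug was given orally as a suspension in 1% acacia gum (10 mL/kg), then carrageenan foot edema was induced per Winter et al. Read-out was % inhibition of edema; N = 5 rats per group; Dunnet's test. "No significant effect" means inhibition below 15%.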

Rattus norvegicus [3] = assay: Compound was tested for antiinflammatory activity in rats by adjuvant arthritis test after peroral administration of 50 mg/kg dose; assay type: functional; details: route oral
Rattus norvegicus [4] = assay: Compound was tested for antiinflammatory activity in Rat by carrageenam edema test after peroral administration of 200 mg/kg dose; assay type: functional; details: route oral; procedure, shortened: as §1
Rattus norvegicus [5] = assay: Compound was tested for antiinflammatory activity in rat by adjuvant arthritis test after peroral administration of 50 mg/kg dose; no significant effect; assay type: functional, organism-based; parameters: dose 50 mg/kg
Rattus norvegicus [6] = assay: Compound was tested for antiinflammatory activity in rats by carrageenam edema test after peroral administration of 200 mg/kg dose; no significant effect; assay type: functional, organism-based; parameters: dose 200 mg/kg; procedure, shortened: as §1
Rattus norvegicus [7] = assay: Compound was tested for antiinflammatory activity in rats by carrageenam induced pleurisy test at dose of 200 mg/kg, po,% reduction in leucocytes; assay type: functional
Procedure, shortened: (§2)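 Rats were dosed orally (1% acacia gum suspension) at 48, 24 and 1 h before intrapleural carrageenan, per Di Rosa et al. Pleural exudate was assessed 6 h later as % reduction in volume and in leucocytes; N = 8 rats per group; Dunnet's test.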

Rattus norvegicus [8] = assay: Compound was tested for antiinflammatory activity in rats by carrageenam induced pleurisy test at dose of 200 mg/kg, po; assay type: functional; procedure, shortened: as §2
Mus musculus = assay: Compound was tested for analgesic activity in mice by phenylquinone writhing test at dose of 200 mg/kg, po; assay type: functional
Procedure, shortened: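 Female mice received the drug orally in 1% acacia gum suspension (20 mL/kg) 1 h before i.p. 0.2 mL of 0.2% phenylquinone. Animals were caged individually and abdominal contractions counted over 20 min after injection; N = 4 mice per group; Dunnet's test.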

[9] = Compound was tested for lethal dose in mice after oral administration; assay type: ADME, organism-based; details: mouse, in vivo
Procedure, shortened: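 CD1 mice of both sexes given single oral dose of compound suspended in 1% acacia gum (20 mL/kg); LD50 calculated by probit method.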

Rattus norvegicus [10] = assay: Compound was tested for antiinflammatory activity in rats adjuvant arthritis test after peroral administration of 50 mg/kg dose; assay type: functional; details: route oral
Rattus norvegicus [11] = assay: Compound was tested for antiinflammatory activity in rat by carrageenam edema test after peroral administration of 200 mg/kg dose; assay type: functional; details: route oral; procedure, shortened: as §1
Rattus norvegicus [12] = assay: Compound was tested for antiinflammatory activity in rat by carrageenam edema test after peroral administration of 200 mg/kg dose; no significant effect; assay type: functional, organism-based; parameters: dose 200 mg/kg; procedure, shortened: as §1
Rattus norvegicus [13] = assay: Compound was tested for antiinflammatory activity in rat by adjuvant arthritis test after peroral administration of 50 mg/kg dose; assay type: functional; details: route oral

SMILES | inhibition (Rattus norvegicus [1]) | inhibition in vivo at 200 mg/kg (Rattus norvegicus [2]) | inhibition in vivo at 50 mg/kg (Rattus norvegicus [3]) | other results
CCNc1ccccc1-c1ccccc1NC(=O)Cc1ccc(O)cc1 | No significant effect | 45% | – | –
CCN(CC)CCNc1ccccc1-c1ccccc1NC(=O)Cc1ccc(N)cc1 | No significant effect | 33% | – | –
CNc1ccccc1-c1ccccc1NC(=O)Cc1ccc(O)cc1 | No significant effect | 17% | – | –
CC(=O)Oc1ccccc1C(=O)O [ASPIRIN] | – | 40% | 32% | –
CN(C)CCNc1ccccc1-c1ccccc1NC(=O)Cc1ccc([N+](=O)[O-])cc1 | – | – | – | inhibition in vivo at 200 mg/kg (Rattus norvegicus [4]): 54%; inhibition (Rattus norvegicus [5]): No significant effect
CCN(CC)CCCNc1ccccc1-c1ccccc1NC(=O)Cc1ccc([N+](=O)[O-])cc1 | – | – | 16% | inhibition (Rattus norvegicus [6]): No significant effect
COc1ccc(CC(=O)Nc2ccccc2-c2ccccc2NCCN(C)C)cc1 | No significant effect | 65% | – | –
CN(C)CCCNc1ccccc1-c1ccccc1NC(=O)Cc1ccc(Cl)cc1 | – | – | 30% | inhibition (Rattus norvegicus [6]): No significant effect
CCN(CC)CCCNc1ccccc1-c1ccccc1NC(=O)Cc1ccc(Cl)cc1 | – | – | 29% | inhibition (Rattus norvegicus [6]): No significant effect
Nc1ccccc1-c1ccccc1NC(=O)Cc1ccc(O)cc1 | No significant effect | 37% | – | –
CN(C)CCNc1ccccc1-c1ccccc1NC(=O)Cc1ccc(N)cc1 | No significant effect | 16% | – | –
CCN(CC)CCNc1ccccc1-c1ccccc1NC(=O)Cc1ccc([N+](=O)[O-])cc1 | – | – | – | Reduction (Rattus norvegicus [7]): 35%; Reduction (Rattus norvegicus [8]): 48%; inhibition in vivo at 200 mg/kg (Mus musculus): 34%; LD50 [9]: 1130 mg/kg; inhibition in vivo at 50 mg/kg (Rattus norvegicus [10]): 33%; inhibition in vivo at 200 mg/kg (Rattus norvegicus [11]): 54%
COc1ccc(CC(=O)Nc2ccccc2-c2ccccc2NCCCN(C)C)cc1 | No significant effect | 16% | – | –
CCN(CC)CCNc1ccccc1-c1ccccc1NC(=O)Cc1ccccc1 | – | – | – | inhibition (Rattus norvegicus [5]): No significant effect; inhibition in vivo at 200 mg/kg (Rattus norvegicus [11]): 17%
CN(C)CCCNc1ccccc1-c1ccccc1NC(=O)Cc1ccc([N+](=O)[O-])cc1 | – | – | – | inhibition (Rattus norvegicus [12]): No significant effect; inhibition in vivo at 50 mg/kg (Rattus norvegicus [13]): 24%
CCCNc1ccccc1-c1ccccc1NC(=O)Cc1ccc(Cl)cc1 | No significant effect | 33% | – | –
CNc1ccccc1-c1ccccc1NC(=O)Cc1ccc(OC)cc1 | – | 20% | 22% | –
CCCCC1C(=O)N(c2ccccc2)N(c2ccccc2)C1=O [PHENYLBUTAZONE] | – | 42% | – | Reduction (Rattus norvegicus [7]): 35%; Reduction (Rattus norvegicus [8]): 43%; inhibition in vivo at 200 mg/kg (Mus musculus): 45%; LD50 [9]: 650 mg/kg; inhibition in vivo at 50 mg/kg (Rattus norvegicus [10]): 66%
CCNc1ccccc1-c1ccccc1NC(=O)Cc1ccccc1 | No significant effect | 30% | – | –
CNc1ccccc1-c1ccccc1NC(=O)Cc1ccc([N+](=O)[O-])cc1 | – | – | 16% | inhibition (Rattus norvegicus [6]): No significant effect
